Results from ChEMBL document CHEMBL2046312, “Synthesis and biological activity of potent HIV-1 protease inhibitors based on Phe-Pro dihydroxyethylene isosteres” (J Med Chem, 2012).
pIC50: −log10 of the molar value. Each block holds one molecule with its values, some of them ahead of it.

What was measured:
[1] = biological target: T1, Protease (Human immunodeficiency virus 1, UniProt Q9YQ12); test: Inhibition of Human immunodeficiency virus 1 protease using Abz-Thr-Ile-Nle-Phe(p-NO2)-Gln-Arg-NH2 as substrate by fluorescence analysis
T1 sequence (Q9YQ12 whole entry): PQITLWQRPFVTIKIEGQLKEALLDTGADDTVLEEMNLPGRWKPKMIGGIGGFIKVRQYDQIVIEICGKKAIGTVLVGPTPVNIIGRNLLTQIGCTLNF
Procedure, shortened: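 Recombinant wild-type HIV-1 PR with fluorogenic substrate Abz-NF*-6, run at pH 5.5. […] 1.2 nM PR needed to detect activity. Active enzyme concentration set by titration with ritonavir and nelfinavir. The IC50 measurability limit is one-half of the active enzyme concentration.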

[2] = system: Human immunodeficiency virus 1; test: Antiviral activity against Human immunodeficiency virus 1 3B infected in human MT2 cells assessed as survival of virus infected cells at 5 nM after 72 to 96 hrs by MTT assay; assay type: functional
Procedure, shortened: (§1)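 HIV-1 IIIB from supernatants of chronically infected H9/HTLV IIIB cells; stock characterized by p24, RT activity and infectivity (2 × 10⁶ infectious virions/mL). MT-2 cells in RPMI 1640 + 10% FCS, infected at MOI 0,1 and incubated with inhibitor for 72−96 h. Microtiter infection assay, MTT uptake read at 540 nm, expressed as % survival of virus-infected cells.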

[3] = system: MT2; test: Ratio of MNC for human MT2 cells after 96 hrs to MNC for human MT2 cells after 72 hrs; assay type: ADME, cell-based
[4] = Ratio of CC50 for human MT2 cells after 96 hrs to CC50 for human MT2 cells after 72 hrs; assay type: cell-based
[5] = system: Human immunodeficiency virus 1; test: Antiviral activity against Human immunodeficiency virus 1 3B infected in human MT2 cells assessed as inhibition of reverse transcriptase activity at 10 nM after 72 to 96 hrs by MTT assay relative to untreated control; assay type: functional; design: scale not given: the % may be the effect or the level left
[6] = (§2) Cytotoxicity against human MT2 cells assessed as maximum non-toxic concentration after 96 hrs by MTT assay; assay type: cell-based; conditions: MT2 cells, read-out: MNCC
Procedure, shortened: (§3)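 MT-2 cells grown in RPMI 1640 with 10% fetal calf serum and exposed to inhibitor for 72 or 96 h. MTT uptake read-out. CC50 is derived from % cell survival. MNC is the highest concentration that alters neither monolayer morphology nor survival rate. Six to eight parallels per experiment, each experiment run in triplicate.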

[7] = system: MT2; test: as §2; assay type: cell-based; conditions: mt2, 96 h; procedure, shortened: as §3
[8] = biological target: T1, Protease; test: Inhibition of HIV1 3B protease activity in human H9 cells using Abz-Thr-Ile-Nle-Phe(p-NO2)-Gln-Arg-NH2 as substrate after 40 mins by spectrophotometric analysis; assay type: cell-based
[9] = system: Human immunodeficiency virus 1; test: Antiviral activity against Human immunodeficiency virus 1 3B infected in human MT2 cells assessed as inhibition of reverse transcriptase activity at 5 nM after 72 to 96 hrs by MTT assay relative to untreated control; assay type: functional; design: scale not given: the % may be the effect or the level left
[10] = (§4) Cytotoxicity against human MT2 cells after 72 hrs by MTT assay; assay type: cell-based; conditions: MT2 cells; procedure, shortened: as §3
[11] = system: MT2; test: as §4; assay type: cell-based; conditions: mt2, 72 h; procedure, shortened: as §3
[12] = (§5) Cytotoxicity against human MT2 cells after 96 hrs by MTT assay; assay type: cell-based; conditions: MT2 cells; procedure, shortened: as §3
[13] = system: MT2; test: as §5; assay type: cell-based; conditions: mt2, 96 h; procedure, shortened: as §3
[14] = (§6) Cytotoxicity against human MT2 cells assessed as maximum non-toxic concentration after 72 hrs by MTT assay; assay type: cell-based; conditions: MT2 cells, read-out: MNCC; procedure, shortened: as §3
[15] = system: MT2; test: as §6; assay type: cell-based; conditions: mt2, 72 h; procedure, shortened: as §3
[16] = system: Human immunodeficiency virus 1; test: Antiviral activity against Human immunodeficiency virus 1 3B infected in human MT2 cells assessed as survival of virus infected cells at 10 nM after 72 to 96 hrs by MTT assay; assay type: functional; procedure, shortened: as §1
[17] = system: Human immunodeficiency virus 1; test: Antiviral activity against Human immunodeficiency virus 1 3B infected in human MT2 cells assessed as inhibition of reverse transcriptase activity at 0.0000001 nM after 72 to 96 hrs by MTT assay relative to untreated control; assay type: functional; design: scale not given: the % may be the effect or the level left
[18] = system: Human immunodeficiency virus 1; test: Antiviral activity against Human immunodeficiency virus 1 3B infected in human MT2 cells assessed as inhibition of reverse transcriptase activity at 0.000001 nM after 72 to 96 hrs by MTT assay relative to untreated control; assay type: functional; design: scale not given: the % may be the effect or the level left
[19] = system: Human immunodeficiency virus 1; test: Antiviral activity against Human immunodeficiency virus 1 3B infected in human MT2 cells assessed as inhibition of reverse transcriptase activity at 0.0001 nM after 72 to 96 hrs by MTT assay relative to untreated control; assay type: functional; design: scale not given: the % may be the effect or the level left
[20] = system: Human immunodeficiency virus 1; test: Antiviral activity against Human immunodeficiency virus 1 3B infected in human MT2 cells assessed as survival of virus infected cells at 0.0001 nM after 72 to 96 hrs by MTT assay; assay type: functional; procedure, shortened: as §1
[21] = system: Human immunodeficiency virus 1; test: Antiviral activity against Human immunodeficiency virus 1 3B infected in human MT2 cells assessed as inhibition of reverse transcriptase activity at 0.1 nM after 72 to 96 hrs by MTT assay relative to untreated control; assay type: functional; design: scale not given: the % may be the effect or the level left
[22] = system: Human immunodeficiency virus 1; test: Antiviral activity against Human immunodeficiency virus 1 3B infected in human MT2 cells assessed as survival of virus infected cells at 0.000001 nM after 72 to 96 hrs by MTT assay; assay type: functional; procedure, shortened: as §1
[23] = system: Human immunodeficiency virus 1; test: Antiviral activity against Human immunodeficiency virus 1 3B infected in human MT2 cells assessed as inhibition of reverse transcriptase activity at 0.00001 nM after 72 to 96 hrs by MTT assay relative to untreated control; assay type: functional; design: scale not given: the % may be the effect or the level left
[24] = system: Human immunodeficiency virus 1; test: Antiviral activity against Human immunodeficiency virus 1 3B infected in human MT2 cells assessed as inhibition of reverse transcriptase activity at 0.001 nM after 72 to 96 hrs by MTT assay relative to untreated control; assay type: functional; design: scale not given: the % may be the effect or the level left
[25] = system: Human immunodeficiency virus 1; test: Antiviral activity against Human immunodeficiency virus 1 3B infected in human MT2 cells assessed as survival of virus infected cells at 0.0000001 nM after 72 to 96 hrs by MTT assay; assay type: functional; procedure, shortened: as §1
[26] = system: Human immunodeficiency virus 1; test: Antiviral activity against Human immunodeficiency virus 1 3B infected in human MT2 cells assessed as survival of virus infected cells at 0.1 nM after 72 to 96 hrs by MTT assay; assay type: functional; procedure, shortened: as §1
[27] = system: Human immunodeficiency virus 1; test: Antiviral activity against Human immunodeficiency virus 1 3B infected in human MT2 cells assessed as survival of virus infected cells at 0.001 nM after 72 to 96 hrs by MTT assay; assay type: functional; procedure, shortened: as §1
[28] = system: Human immunodeficiency virus 1; test: Antiviral activity against Human immunodeficiency virus 1 3B infected in human MT2 cells assessed as survival of virus infected cells at 0.00001 nM after 72 to 96 hrs by MTT assay; assay type: functional; procedure, shortened: as §1

SMILES: Cc1cccc(C)c1OCC(=O)N1CCC[C@H]1[C@H](O)[C@@H](O)[C@@H]1CCCN1C(=O)COc1c(C)cccc1C
pIC50 [1]: 3.54

SMILES: CC(=O)N[C@@H](Cc1c[nH]c2ccccc12)C(=O)N[C@H](C(=O)N[C@@H](Cc1ccccc1)[C@H](O)[C@@H](O)[C@@H]1CCCN1C(=O)[C@@H](NC(=O)[C@H](Cc1c[nH]c2ccccc12)NC(C)=O)C(C)C)C(C)C
survival at 0.005 µM [2]: > 90%
Ratio [3]: 33
selectivity ratio [4]: 5000
Activity [5]: 24%
MNTC at 96 h [6]: 0.3 nM
Activity [7]: Dose-dependent effect
pIC50 [8]: 8.30
Activity [9]: 50%
pIC50 [1]: > 9.22
CC50 at 72 h [10]: 2500 µM
Activity [11]: Dose-dependent effect
CC50 at 96 h [12]: 0.5 µM
Activity [13]: Dose-dependent effect
MNTC at 72 h [14]: 10 nM
Activity [15]: Dose-dependent effect
survival at 0.01 µM [16]: > 90%

SMILES: Cc1cccc(C)c1OCC(=O)N[C@@H](Cc1ccccc1)[C@H](O)[C@@H](O)[C@H](Cc1ccccc1)NC(=O)COc1c(C)cccc1C
pIC50 [1]: 7.55

SMILES: CC(=O)N[C@@H](Cc1c[nH]c2ccccc12)C(=O)N[C@H](C(=O)N[C@@H](Cc1ccccc1)[C@H](O)[C@@H](O)[C@H](Cc1ccccc1)NC(=O)[C@@H](NC(=O)[C@H](Cc1c[nH]c2ccccc12)NC(C)=O)C(C)C)C(C)C
pIC50 [1]: 8.22

SMILES: Cc1cccc(C)c1OCC(=O)N[C@@H](Cc1ccccc1)[C@H](O)[C@@H](O)[C@@H]1CCCN1C(=O)COc1c(C)cccc1C
Activity [17]: 26%
Activity [18]: 28%
Activity [19]: 26%
survival at 100 fM [20]: 87%
MNTC at 96 h [6]: 0.1 nM
Activity [7]: Dose-dependent effect
pIC50 [8]: 11.82
pIC50 [1]: 8.02
Activity [21]: 24%
survival at 1 fM [22]: > 90%
CC50 at 72 h [10]: 300 µM
Activity [11]: Dose-dependent effect
Activity [23]: 29%
Activity [24]: 25%
survival at 1e-10 µM [25]: > 90%
CC50 at 96 h [12]: 1000 µM
Activity [13]: Dose-dependent effect
survival at 0.0001 µM [26]: 78%
survival at 1 pM [27]: 80%
survival at 10 fM [28]: 90%
MNTC at 72 h [14]: 0.1 nM
Activity [15]: Dose-dependent effect

SMILES: CC(=O)N[C@@H](Cc1c[nH]c2ccccc12)C(=O)N[C@H](C(=O)N[C@@H](Cc1ccccc1)[C@H](O)[C@@H](O)[C@@H]1CCCCN1C(=O)[C@@H](NC(=O)[C@H](Cc1c[nH]c2ccccc12)NC(C)=O)C(C)C)C(C)C
pIC50 [1]: 8.74

SMILES: CC[C@H](C)[C@H](NC(=O)[C@@H](NC(C)=O)C(C)C)C(=O)N1CCC[C@H]1[C@H](O)[C@@H](O)[C@H](Cc1ccccc1)NC(=O)[C@H](CC(N)=O)NC(=O)[C@H](CC(C)C)NC(=O)[C@H](CO)NC(C)=O
pIC50 [1]: 9.22

Second part, the molecule after the results:

pIC50 [1]: 6.76
SMILES: Cc1cccc(C)c1OCC(=O)N[C@@H](Cc1ccccc1)[C@H](O)[C@@H](O)[C@@H]1CCCCN1C(=O)COc1c(C)cccc1C

pIC50 [1]: 3.94
SMILES: CC(=O)c1ccc(OCC(=O)N[C@@H](Cc2ccccc2)[C@H](O)[C@@H](O)[C@@H]2CCCN2C(=O)COc2ccc(C(C)=O)cc2)cc1

pIC50 [1]: 6.21
SMILES: O=C(COc1ccccc1)N[C@@H](Cc1ccccc1)[C@H](O)[C@@H](O)[C@@H]1CCCN1C(=O)COc1ccccc1

pIC50 [1]: 5.48
SMILES: Cc1cccc(C)c1OCC(=O)N[C@@H](Cc1ccccc1)[C@@H](O)[C@H](O)[C@H]1CCCN1C(=O)COc1c(C)cccc1C

pIC50 [1]: 6.18
SMILES: CC[C@H](NC(=O)COc1ccccc1C)[C@H](O)[C@@H](O)[C@@H]1CCCN1C(=O)COc1ccccc1C

pIC50 [1]: 7.07
SMILES: Cc1cccc(C)c1OCC(=O)N[C@@H](Cc1ccccc1)[C@H](O)[C@@H](O)[C@@H]1CCCN1C(=O)COc1ccccc1

pIC50 [1]: 7.12
SMILES: CC(=O)N[C@@H](Cc1c[nH]c2ccccc12)C(=O)N[C@H](C(=O)N1CCC[C@H]1[C@H](O)[C@@H](O)[C@H](Cc1ccccc1)NC(=O)COc1c(C)cccc1C)C(C)C
